Measurements taken from ChEMBL document CHEMBL4811251 (Eur J Med Chem, 2021).

How the values were obtained:
[1] = Tmax in Sprague-Dawley rat at 20 mg/kg, po measured upto 24 hrs by LC/MS/MS analysis; assay type: ADME, organism-based; conditions: in vivo
[2] = Half life in BALB/c mouse at 2 mg/kg, iv measured upto 24 hrs by LC/MS/MS analysis; assay type: ADME, organism-based; conditions: in vivo
MV4-11 [3] = experiment: Induction of apoptosis in human MV4-11 cells assessed as late apoptotic cells at 3 uM after 72 hrs by Annexin V FITC/PI staining based flow cytometry analysis (reference value: 3.41%); assay type: functional
[4] = Tmax in BALB/c mouse at 2 mg/kg, iv measured upto 24 hrs by LC/MS/MS analysis; assay type: ADME, organism-based; conditions: in vivo
[5] = Volume of distribution at steady state in Sprague-Dawley rat at 5 mg/kg, iv measured upto 24 hrs by LC/MS/MS analysis; assay type: ADME, organism-based; conditions: in vivo, read-out: Vdss
MV4-11 [6] = experiment: Induction of cell cylce arrest in human MV4-11 cells assessed as accumulation of cells at S phase at 3 uM after 72 hrs by RNase A/propidium iodide staining based flow cytometry (reference value: 18.81%); assay type: functional
In short: (§1)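 MV4-11 cells were seeded at 8 × 10⁴, held overnight at 37 °C with 5% CO2, then treated 72 h at 3 or 10 µM against a DMSO diluent control. Pellets were fixed in 70% ethanol on ice for 15 min, then stained 1 h at room temperature with PI, 0.1 mg/mL RNase A and 0.05% Triton X-100. Sub-G1, G1, S and G2/M fractions were read by flow cytometry.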

[7] = biological target: Protein kinase C theta (Homo sapiens) (UniProt Q04759); experiment: Inhibition of PKC theta (unknown origin) assessed as residual activity at 1 uM relative to control
Chain of Protein kinase C theta (Homo sapiens) (Q04759 whole entry, looked up): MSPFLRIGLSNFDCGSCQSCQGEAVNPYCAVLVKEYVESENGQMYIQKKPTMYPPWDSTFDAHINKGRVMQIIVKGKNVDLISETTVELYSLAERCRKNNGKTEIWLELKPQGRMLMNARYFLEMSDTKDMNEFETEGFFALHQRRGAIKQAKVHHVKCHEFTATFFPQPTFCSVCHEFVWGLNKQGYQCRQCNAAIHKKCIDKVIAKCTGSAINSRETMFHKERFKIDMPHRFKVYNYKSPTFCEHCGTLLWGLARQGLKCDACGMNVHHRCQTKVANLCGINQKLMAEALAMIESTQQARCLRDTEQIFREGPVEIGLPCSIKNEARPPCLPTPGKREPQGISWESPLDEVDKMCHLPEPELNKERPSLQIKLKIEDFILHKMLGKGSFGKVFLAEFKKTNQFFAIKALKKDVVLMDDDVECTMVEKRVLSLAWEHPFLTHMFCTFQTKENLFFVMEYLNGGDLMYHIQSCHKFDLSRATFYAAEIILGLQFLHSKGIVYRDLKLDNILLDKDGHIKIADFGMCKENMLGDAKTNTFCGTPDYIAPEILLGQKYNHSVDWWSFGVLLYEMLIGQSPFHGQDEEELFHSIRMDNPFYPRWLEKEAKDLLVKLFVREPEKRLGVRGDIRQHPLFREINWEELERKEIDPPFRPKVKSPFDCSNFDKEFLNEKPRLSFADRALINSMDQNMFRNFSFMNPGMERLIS

[8] = biological target: Macrophage colony-stimulating factor 1 receptor (Homo sapiens, UniProt P07333); experiment: Inhibition of human FMS using KKKSPGEYVNIEFG as substrate incubated for 40 mins in presence of [gamma-33ATP] by scintillation counting based radiometry assay
Chain of Macrophage colony-stimulating factor 1 receptor (P07333 whole entry): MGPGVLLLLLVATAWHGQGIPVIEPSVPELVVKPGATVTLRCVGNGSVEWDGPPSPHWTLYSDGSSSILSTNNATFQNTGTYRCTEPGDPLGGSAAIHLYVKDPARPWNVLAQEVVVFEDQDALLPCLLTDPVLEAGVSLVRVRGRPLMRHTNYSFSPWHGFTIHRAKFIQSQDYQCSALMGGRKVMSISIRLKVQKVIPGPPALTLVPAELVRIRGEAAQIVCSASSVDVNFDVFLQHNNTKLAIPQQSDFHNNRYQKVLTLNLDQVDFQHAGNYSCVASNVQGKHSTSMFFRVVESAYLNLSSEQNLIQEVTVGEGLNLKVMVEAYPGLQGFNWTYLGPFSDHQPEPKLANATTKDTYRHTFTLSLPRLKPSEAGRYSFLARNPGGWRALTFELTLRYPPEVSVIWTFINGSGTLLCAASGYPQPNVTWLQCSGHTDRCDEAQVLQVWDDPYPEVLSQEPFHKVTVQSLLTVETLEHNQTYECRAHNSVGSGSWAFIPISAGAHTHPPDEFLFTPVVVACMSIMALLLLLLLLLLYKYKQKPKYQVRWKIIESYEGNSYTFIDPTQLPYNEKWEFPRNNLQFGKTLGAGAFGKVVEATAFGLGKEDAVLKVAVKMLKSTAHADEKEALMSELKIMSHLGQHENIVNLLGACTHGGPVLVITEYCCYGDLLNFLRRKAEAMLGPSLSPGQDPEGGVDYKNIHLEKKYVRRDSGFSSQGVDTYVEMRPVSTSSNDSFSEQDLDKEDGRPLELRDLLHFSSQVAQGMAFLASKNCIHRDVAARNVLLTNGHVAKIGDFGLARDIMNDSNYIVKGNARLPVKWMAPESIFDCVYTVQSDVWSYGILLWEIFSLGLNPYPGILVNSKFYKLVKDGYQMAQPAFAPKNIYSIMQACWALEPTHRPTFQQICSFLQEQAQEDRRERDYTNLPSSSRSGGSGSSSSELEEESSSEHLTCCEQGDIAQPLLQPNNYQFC

[9] = Half life in BALB/c mouse at 10 mg/kg, po measured upto 24 hrs by LC/MS/MS analysis; assay type: ADME, organism-based; conditions: in vivo
MV4-11 [10] = experiment: Induction of apoptosis in human MV4-11 cells assessed as necrotic cells at 3 uM after 72 hrs by Annexin V FITC/PI staining based flow cytometry analysis (reference value: 0.23%); assay type: functional
[11] = Tmax in BALB/c mouse at 10 mg/kg, po measured upto 24 hrs by LC/MS/MS analysis; assay type: ADME, organism-based; conditions: in vivo
MV4-11 [12] = experiment: Induction of cell cylce arrest in human MV4-11 cells assessed as accumulation of cells at G2 phase at 3 uM after 72 hrs by RNase A/propidium iodide staining based flow cytometry (reference value: 12.61%); assay type: functional; in short: as §1
[13] = AUC in Sprague-Dawley rat at 5 mg/kg, iv measured upto 24 hrs by LC/MS/MS analysis; assay type: ADME, organism-based; parameters: route intravenous, dose 5 mg/kg, time <=24; conditions: in vivo
MV4-11 [14] = experiment: Induction of cell cylce arrest in human MV4-11 cells assessed as accumulation of cells at sub G1 phase at 10 uM after 72 hrs by RNase A/propidium iodide staining based flow cytometry (reference value: 1.58%); assay type: functional; in short: as §1
[15] = biological target: Glycogen synthase kinase-3 alpha (Homo sapiens) (UniProt P49840); experiment: Inhibition of GSK3alpha (unknown origin) assessed as residual activity at 1 uM relative to control
Chain of Glycogen synthase kinase-3 alpha (Homo sapiens) (P49840 2-483 limits assumed): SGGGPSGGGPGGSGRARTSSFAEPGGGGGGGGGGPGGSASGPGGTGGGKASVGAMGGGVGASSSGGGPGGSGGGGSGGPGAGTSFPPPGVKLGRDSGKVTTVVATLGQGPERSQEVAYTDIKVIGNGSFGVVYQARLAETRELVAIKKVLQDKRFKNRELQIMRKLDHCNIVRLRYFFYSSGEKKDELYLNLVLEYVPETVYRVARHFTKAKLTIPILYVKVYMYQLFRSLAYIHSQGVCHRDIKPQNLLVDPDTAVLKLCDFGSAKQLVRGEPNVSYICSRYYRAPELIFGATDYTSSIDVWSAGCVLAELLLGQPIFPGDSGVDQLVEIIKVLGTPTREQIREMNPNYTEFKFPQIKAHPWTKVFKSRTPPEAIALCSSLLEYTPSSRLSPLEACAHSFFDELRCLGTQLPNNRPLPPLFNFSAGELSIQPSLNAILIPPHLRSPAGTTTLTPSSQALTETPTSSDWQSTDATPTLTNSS

MDA-MB-468 = experiment: Antiproliferative activity against human MDA-MB-468 cells assessed as growth inhibition incubated for 72 hrs by MTT assay; assay type: functional
[16] = AUC in BALB/c mouse at 2 mg/kg, iv measured upto 24 hrs by LC/MS/MS analysis; assay type: ADME, organism-based; parameters: route intravenous, dose 2 mg/kg, time <=24; conditions: in vivo
[17] = Dissociation constant, pKa of the compound by fast UV-spectrometric titration method; assay type: physicochemical
[18] = Oral bioavailability in Sprague-Dawley rat at 20 mg/kg measured upto 24 hrs by LC/MS/MS analysis; assay type: ADME, organism-based; conditions: in vivo
[19] = Volume of distribution at steady state in BALB/c mouse at 2 mg/kg, iv measured upto 24 hrs by LC/MS/MS analysis; assay type: ADME, organism-based; conditions: in vivo, read-out: Vdss
[20] = biological target: T1, Leucine-rich repeat serine/threonine-protein kinase 2 (Homo sapiens, UniProt Q5S007); experiment: Inhibition of human LRRK2 at 1 uM using RLGRDKYKTLRQIRQ as substrate after 40 mins in presence of [gamma-33ATP] by scintillation counting based radiometry assay relative to control
T1 sequence (Q5S007 whole entry): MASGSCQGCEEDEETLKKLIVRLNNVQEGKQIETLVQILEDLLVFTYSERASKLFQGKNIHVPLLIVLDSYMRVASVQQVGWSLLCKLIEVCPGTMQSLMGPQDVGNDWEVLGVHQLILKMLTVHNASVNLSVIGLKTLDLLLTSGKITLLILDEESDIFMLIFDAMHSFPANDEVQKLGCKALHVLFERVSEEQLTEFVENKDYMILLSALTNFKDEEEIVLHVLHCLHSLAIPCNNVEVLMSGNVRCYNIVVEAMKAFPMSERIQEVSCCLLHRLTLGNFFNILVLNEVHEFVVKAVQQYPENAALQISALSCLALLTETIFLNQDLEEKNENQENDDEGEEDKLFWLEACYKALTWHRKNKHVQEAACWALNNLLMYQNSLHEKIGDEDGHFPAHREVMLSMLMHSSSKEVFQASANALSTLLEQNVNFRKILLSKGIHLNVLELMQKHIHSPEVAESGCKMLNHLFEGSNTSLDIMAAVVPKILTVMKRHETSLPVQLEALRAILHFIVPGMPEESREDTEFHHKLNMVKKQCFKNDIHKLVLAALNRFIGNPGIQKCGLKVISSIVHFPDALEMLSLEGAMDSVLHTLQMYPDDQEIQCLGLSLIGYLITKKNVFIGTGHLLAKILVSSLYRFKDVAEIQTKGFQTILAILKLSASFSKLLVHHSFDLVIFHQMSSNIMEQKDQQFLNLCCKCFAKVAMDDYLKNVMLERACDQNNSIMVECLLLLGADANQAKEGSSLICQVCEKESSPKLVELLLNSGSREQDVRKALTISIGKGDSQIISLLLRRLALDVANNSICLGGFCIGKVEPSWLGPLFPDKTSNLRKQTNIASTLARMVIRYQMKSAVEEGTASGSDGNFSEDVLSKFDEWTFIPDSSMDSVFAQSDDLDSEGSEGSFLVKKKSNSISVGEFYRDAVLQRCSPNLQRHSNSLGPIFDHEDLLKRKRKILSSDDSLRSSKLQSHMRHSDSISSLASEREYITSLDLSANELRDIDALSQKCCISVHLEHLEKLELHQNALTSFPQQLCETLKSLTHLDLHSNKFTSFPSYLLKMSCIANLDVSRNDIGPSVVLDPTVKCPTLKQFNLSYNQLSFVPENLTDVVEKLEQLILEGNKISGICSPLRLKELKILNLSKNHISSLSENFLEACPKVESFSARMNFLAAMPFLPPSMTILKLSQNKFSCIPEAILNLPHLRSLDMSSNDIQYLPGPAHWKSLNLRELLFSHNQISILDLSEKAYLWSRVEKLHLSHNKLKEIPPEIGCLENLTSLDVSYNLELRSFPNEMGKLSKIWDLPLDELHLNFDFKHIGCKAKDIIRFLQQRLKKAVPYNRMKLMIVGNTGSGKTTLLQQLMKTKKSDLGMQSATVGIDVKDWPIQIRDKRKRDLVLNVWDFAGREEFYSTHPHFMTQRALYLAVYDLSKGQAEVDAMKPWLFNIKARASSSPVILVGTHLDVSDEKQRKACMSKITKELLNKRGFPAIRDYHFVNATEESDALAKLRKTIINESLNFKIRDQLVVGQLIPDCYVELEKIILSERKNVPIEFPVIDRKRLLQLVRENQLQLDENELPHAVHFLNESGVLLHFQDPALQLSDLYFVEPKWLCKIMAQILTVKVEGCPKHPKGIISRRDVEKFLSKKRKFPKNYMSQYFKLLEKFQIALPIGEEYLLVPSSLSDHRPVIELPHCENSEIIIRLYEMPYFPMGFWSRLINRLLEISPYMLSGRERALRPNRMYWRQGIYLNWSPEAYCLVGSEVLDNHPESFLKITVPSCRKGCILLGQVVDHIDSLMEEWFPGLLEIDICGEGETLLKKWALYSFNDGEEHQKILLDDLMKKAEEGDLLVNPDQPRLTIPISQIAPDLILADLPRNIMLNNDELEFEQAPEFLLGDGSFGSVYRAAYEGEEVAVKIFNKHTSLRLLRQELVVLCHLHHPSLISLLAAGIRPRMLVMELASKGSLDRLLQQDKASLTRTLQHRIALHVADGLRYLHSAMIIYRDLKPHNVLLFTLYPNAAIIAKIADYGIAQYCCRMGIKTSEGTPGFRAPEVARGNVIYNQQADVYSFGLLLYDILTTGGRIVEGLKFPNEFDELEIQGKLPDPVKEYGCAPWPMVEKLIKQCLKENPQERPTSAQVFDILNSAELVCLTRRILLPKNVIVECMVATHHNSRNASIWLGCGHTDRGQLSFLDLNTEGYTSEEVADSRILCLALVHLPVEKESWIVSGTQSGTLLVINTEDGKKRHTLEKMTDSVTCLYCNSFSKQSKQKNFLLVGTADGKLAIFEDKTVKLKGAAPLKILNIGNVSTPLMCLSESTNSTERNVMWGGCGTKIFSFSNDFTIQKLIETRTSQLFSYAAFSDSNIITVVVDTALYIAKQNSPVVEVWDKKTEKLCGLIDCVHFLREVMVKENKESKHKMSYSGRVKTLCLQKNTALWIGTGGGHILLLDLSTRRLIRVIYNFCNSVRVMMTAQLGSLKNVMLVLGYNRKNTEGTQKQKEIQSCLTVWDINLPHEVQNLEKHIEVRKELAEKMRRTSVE

A2780 = experiment: Antiproliferative activity against human A2780 cells assessed as growth inhibition incubated for 72 hrs by MTT assay; assay type: functional
[21] = Tmax in Sprague-Dawley rat at 5 mg/kg, iv measured upto 24 hrs by LC/MS/MS analysis; assay type: ADME, organism-based; conditions: in vivo
MV4-11 [22] = experiment: Induction of apoptosis in human MV4-11 cells assessed as necrotic cells at 10 uM after 72 hrs by Annexin V FITC/PI staining based flow cytometry analysis (reference value: 0.23%); assay type: functional
MV4-11 [23] = experiment: Induction of cell cylce arrest in human MV4-11 cells assessed as accumulation of cells at S phase at 10 uM after 72 hrs by RNase A/propidium iodide staining based flow cytometry (reference value: 18.81%); assay type: functional; in short: as §1
[24] = Half life in Sprague-Dawley rat at 20 mg/kg, po measured upto 24 hrs by LC/MS/MS analysis; assay type: ADME, organism-based; conditions: in vivo
MV4-11 [25] = experiment: Induction of apoptosis in human MV4-11 cells assessed as late apoptotic cells at 10 uM after 72 hrs by Annexin V FITC/PI staining based flow cytometry analysis (reference value: 3.41%); assay type: functional
MV4-11 [26] = experiment: Induction of cell cylce arrest in human MV4-11 cells assessed as accumulation of cells at G2 phase at 10 uM after 72 hrs by RNase A/propidium iodide staining based flow cytometry (reference value: 12.61%); assay type: functional; in short: as §1
MV4-11 [27] = experiment: Induction of apoptosis in human MV4-11 cells assessed as early apoptotic cells at 3 uM after 72 hrs by Annexin V FITC/PI staining based flow cytometry analysis (reference value: 2.73%); assay type: functional
MV4-11 [28] = experiment: Induction of apoptosis in human MV4-11 cells assessed as early apoptotic cells at 10 uM after 72 hrs by Annexin V FITC/PI staining based flow cytometry analysis (reference value: 2.73%); assay type: functional
MV4-11 [29] = experiment: Induction of cell cylce arrest in human MV4-11 cells assessed as accumulation of cells at G1 phase at 10 uM after 72 hrs by RNase A/propidium iodide staining based flow cytometry (reference value: 64.41%); assay type: functional; in short: as §1
[30] = Clearance in BALB/c mouse at 2 mg/kg, iv measured upto 24 hrs by LC/MS/MS analysis; assay type: ADME, organism-based; conditions: in vivo
[31] = biological target: T1, Leucine-rich repeat serine/threonine-protein kinase 2; experiment: Inhibition of human LRRK2 using RLGRDKYKTLRQIRQ as substrate after 40 mins in presence of [gamma-33ATP] by scintillation counting based radiometry assay
[32] = Cmax in Sprague-Dawley rat at 5 mg/kg, iv measured upto 24 hrs by LC/MS/MS analysis; assay type: ADME, organism-based; parameters: route intravenous, dose 5 mg/kg, time <=24; conditions: in vivo

Q: With `Nc1ncc(-c2cc3ccccc3o2)c(N2CCC3(CCNC3=O)CC2)c1Cl` as the compound, how does the Tmax [1] read?
A: The Tmax was 240 min.

Q: And the half-life [2]?
A: Its half-life is 22.2 min.

Q: And the Activity (MV4-11 [3])?
A: Its Activity is 8.24%.

Q: What about the Tmax [4] of the same compound?
A: The Tmax was 3 min.

Q: And the Vd [5]?
A: Its Vd is 1.57 L/kg.

Q: What about the Activity (MV4-11 [6]) of the same compound?
A: Its Activity is 10.03%.

Q: And the Activity [7]?
A: Its Activity is 61%.

Q: And the Ki [8]?
A: Its Ki is 166 nM.

Q: What about the half-life [9] of the same compound?
A: The half-life was 206 min.

Q: What about the Activity (MV4-11 [10]) of the same compound?
A: The Activity was 0.42%.

Q: And the Tmax [11]?
A: Its Tmax is 20.4 min.

Q: And the Activity (MV4-11 [12])?
A: Its Activity is 8.11%.

Q: And the AUC at 24 h [13]?
A: The AUC at 24 h was 8.92 µM·h.

Q: What about the Activity (MV4-11 [14]) of the same compound?
A: Its Activity is 4.89%.

Q: And the Activity [15]?
A: The Activity was 61%.

Q: What about the GI50 (MDA-MB-468) of the same compound?
A: The GI50 was 650 nM.

Q: What about the AUC at 24 h [16] of the same compound?
A: The AUC at 24 h was 1.55 µM·h.

Q: What about the pKa [17] of the same compound?
A: The pKa was 5.27.

Q: What about the bioavailability [18] of the same compound?
A: Its bioavailability is 70%.

Q: What about the Vd [19] of the same compound?
A: Its Vd is 1.24 L/kg.

Q: And the inhibition [20]?
A: The inhibition was > 50%.

Q: And the GI50 (A2780)?
A: Its GI50 is 5310 nM.

Q: And the Tmax [21]?
A: The Tmax was 1.8 min.

Q: What about the Activity (MV4-11 [22]) of the same compound?
A: Its Activity is 0.59%.

Q: And the Activity (MV4-11 [23])?
A: The Activity was 1.8%.

Q: And the half-life [24]?
A: The half-life was 419 min.

Q: What about the Activity (MV4-11 [25]) of the same compound?
A: The Activity was 14.01%.

Q: And the Activity (MV4-11 [26])?
A: The Activity was 1.83%.

Q: What about the Activity (MV4-11 [27]) of the same compound?
A: The Activity was 1.81%.

Q: And the Activity (MV4-11 [28])?
A: The Activity was 1.96%.

Q: And the Activity (MV4-11 [29])?
A: Its Activity is 90.92%.

Q: What about the clearance [30] of the same compound?
A: The clearance was 54.2 mL/min/kg.

Q: And the Ki [31]?
A: Its Ki is 51 nM.

Q: And the Cmax [32]?
A: Its Cmax is 9.36 µM.
